Experimental data pooled from the literature.
Each line is one published result; the experiments were not run side by side.
Target: Serine/threonine-protein kinase 3 (STK3, Homo sapiens, UniProt Q13188)
Sequence (Q13188 1-491, as in one of the studies): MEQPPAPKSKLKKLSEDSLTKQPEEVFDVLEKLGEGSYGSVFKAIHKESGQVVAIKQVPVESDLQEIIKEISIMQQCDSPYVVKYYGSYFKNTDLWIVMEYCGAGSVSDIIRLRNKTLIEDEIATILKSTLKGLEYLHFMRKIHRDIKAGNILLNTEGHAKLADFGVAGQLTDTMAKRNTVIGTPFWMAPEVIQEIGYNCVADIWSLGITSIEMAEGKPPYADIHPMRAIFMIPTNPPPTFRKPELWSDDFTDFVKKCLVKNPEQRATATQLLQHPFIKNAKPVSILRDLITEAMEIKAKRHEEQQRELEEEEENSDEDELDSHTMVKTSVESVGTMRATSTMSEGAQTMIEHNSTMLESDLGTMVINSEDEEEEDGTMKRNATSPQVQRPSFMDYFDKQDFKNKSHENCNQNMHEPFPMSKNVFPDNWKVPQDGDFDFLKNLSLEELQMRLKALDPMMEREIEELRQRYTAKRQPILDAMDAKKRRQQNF

observed | method | concentration | remaining binding [%] | SMILES
cell-free assay | competition with immobilised ligand | 1 µM | 100 | O=C(O)c1cc(-c2ccc(C3CCNCC3)cc2)c2ccc(-c3ccc(C(F)(F)F)cc3)cc2c1
binding | competition with immobilised ligand | 1 µM | 89 | O=C(NCC1CCOCC1)c1n[nH]cc1NC(=O)c1c(F)cccc1F
binding | – | 1 µM | 100 | COc1ccnn2ncc(-c3ccnc(N(C)C)n3)c12
cell-free assay | competition with immobilised ligand | 1 µM | 97 | CNC(=O)Nc1ccc2c(c1)[C@@]1(CC2)OC(=O)N(CC(=O)N(Cc2ccc(F)cc2)[C@@H](C)C(F)(F)F)C1=O
binding | competition with immobilised ligand | 1 µM | 97 | C=CC(=O)N1CCC(C(=O)NCC(=O)N2CCN(c3nc(-c4cnc(N)nc4C(F)F)nc(N4CCOCC4)n3)CC2)CC1
binding | – | 1 µM | 100 | F[C@@H]1CCN(c2nccc(-c3cnn4ncccc34)n2)C1
binding | competition with immobilised ligand | 1 µM | 12 | O=C(NCCCN1CCOCC1)c1ccc(Nc2ncc(Cl)c(-c3ccc(Cl)s3)n2)cc1
cell-free assay | competition with immobilised ligand | 1 µM | 84 | COc1cc(-c2cn(C3CCc4ccccc4N(CC(F)(F)F)C3=O)nn2)ccc1-n1ccc(C)n1 (stereo not shown)
binding | – | 1 µM | 98 | CN(c1nccc(-c2cnn3ncccc23)n1)C1CC1
cell-free assay | competition with immobilised ligand | 5 µM | 58 | FC(F)(F)Oc1cccc(-c2cnc3ccc(-c4ccncc4)nn23)c1
binding | competition with immobilised ligand | 1 µM | 100 | O=C(c1ccc(Nc2nccc(-c3cc4ccccc4s3)n2)cc1)N1CCC(N2CCCC2)CC1
cell-free assay | competition with immobilised ligand | 0.1 µM | 93 | C[C@H](c1ccnc(Nc2nc3ccc(-c4cc(N(C)C)ncn4)cc3[nH]2)c1)N1CCN(C(=O)CC(F)(F)F)CC1
binding | – | 1 µM | 100 | CC1CCCN1c1nccc(-c2cnn3ncccc23)n1 (stereo not shown)
cell-free assay | competition with immobilised ligand | 1 µM | 100 | C[C@H](c1ccc(F)cc1)N(Cc1cccc(C(=O)O)c1)C(=O)c1cnc2ccccc2c1
binding | competition with immobilised ligand | 1 µM | 14 | CCN1CCN(Cc2ccc(C(=O)Nc3ccc(C)c(Oc4ccc5c(c4)CC(=O)N5)c3)cc2C(F)(F)F)CC1
binding | competition with immobilised ligand | 1 µM | 100 | CNC(=O)[C@@H]1CC[C@@H](n2c(-c3ccc4cnccc4c3)nc3ccc(C(=O)NCc4cccc(C(N)=O)c4)cc32)C1
binding | – | 1 µM | 100 | C[C@@H]1CCN(c2nccc(-c3cnn4ncccc34)n2)C1
cell-free assay | competition with immobilised ligand | 1 µM | 46 | CN(c1ccnc(CNc2nc(Nc3ccc4c(c3)CC(=O)N4)ncc2C(F)(F)F)n1)S(C)(=O)=O
binding | competition with immobilised ligand | 1 µM | 98 | COc1cnc(Nc2cccc(S(N)(=O)=O)c2)nc1N1CCN(c2ccccc2)C(=O)C1
binding | competition with immobilised ligand | 1 µM | 75 | Cc1cnc(Nc2ccc(C(=O)N3CCC(N4CCCC4)CC3)cc2)nc1-c1cc2ccccc2s1
cell-free assay | competition with immobilised ligand | 1 µM | 96 | COc1ccc2c(c1)O[C@@H](c1ccc(OC)c(OC)c1)C[C@H]2NC(=O)C1(c2ccc3c(c2)OC(F)(F)O3)CC1
binding | – | 1 µM | 98 | N[C@@H]1CCN(c2nccc(-c3cnn4ncccc34)n2)C1
